Source: ChEMBL document CHEMBL3232837, “Synthesis and evaluation of new Hsp90 inhibitors based on a 1,4,5-trisubstituted 1,2,3-triazole scaffold” (J Med Chem, 2014)
Activity calls are given as the source filed them. The calls are words filed in the database; no cut-off is given here.

Experiments:
[1] = biological target: Heat shock protein HSP 90-alpha (Homo sapiens, UniProt P07900); assay: Displacement of GM-FITC from full-length recombinant human Hsp90-alpha after 4 hrs by fluorescence polarization assay
[2] = tested on: NCI-H460; assay: Cytotoxicity against human NCI-H460 cells assessed as growth inhibition after 72 hrs by SRB assay; type: functional, cell-based; details: NCI-H460, 72 h
How it was run: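 NCI-H460 cells grown in RPMI-1640 with 10% heat-inactivated FBS, seeded at about 10% confluence and allowed 24 h recovery. Exposed to graded drug concentrations or solvent for 72 h. Surviving fraction measured by sulforhodamine B. IC50 is the concentration giving a 50% drop in cell number vs vehicle, from dose-response curve fitting; mean of n=4 with SD.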

[3] = biological target: Heat shock protein HSP 90-beta (Homo sapiens) (UniProt P08238); assay: Inhibition of HSP90 in human A431 cells overexpressing EGFR assessed as downregulation of EGFR protein expression after 24 hrs by Western blot analysis; type: cell-based; details: A-431
How it was run: (§1)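 A431 cells treated 24 h after seeding for 24 h over a concentration range; 17-DMAG 0.2 µM as reference. Cells lysed in RIPA buffer with protease and phosphatase inhibitors, protein measured by Bradford. Equal protein run on SDS-PAGE and blotted to nitrocellulose, then probed for EGFR, Cdk4, Akt, Hsp70 and actin. ECL detection; densitometry normalized to β-actin. Run at least twice.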

[4] = biological target: Heat shock protein HSP 90-beta (Homo sapiens) (UniProt P08238); assay: Inhibition of HSP90 in human A431 cells overexpressing EGFR assessed as downregulation of CDK4 protein expression after 24 hrs by Western blot analysis; type: cell-based; details: A-431; how it was run: as §1
[5] = biological target: Heat shock protein HSP 90-beta (Homo sapiens) (UniProt P08238); assay: Inhibition of HSP90 in human A431 cells overexpressing EGFR assessed as downregulation of AKT protein expression after 24 hrs by Western blot analysis; type: cell-based; details: A-431; how it was run: as §1
[6] = biological target: Heat shock protein HSP 90-beta (Homo sapiens) (UniProt P08238); assay: Inhibition of HSP90 in human A431 cells overexpressing EGFR assessed as induction of HSP70 protein expression after 24 hrs by Western blot analysis; type: cell-based; details: A-431; how it was run: as §1
[7] = tested on: NCI-H460; assay: Cell cycle arrest in human NCI-H460 cells assessed as accumulation at G2/M phase at 2 times IC50 after 24 to 72 hrs by propidium iodide staining-based FACS flow cytometric analysis; type: functional
[8] = tested on: NCI-H460; assay: Induction of apoptosis in human NCI-H460 cells assessed as cell with hypodiploid DNA content at 2 times IC50 after 24 to 72 hrs by propidium iodide staining-based FACS flow cytometric analysis; type: functional
[9] = tested on: A-431; assay: Antitumor activity against human A431 cells overexpressing EGFR xenografted in CD-1 nude mouse assessed as tumor growth inhibition at 5 mg/kg, ip administered as q2d/week for 2 weeks starting 3 days after tumor injection measured on day 5 post last dose relative to vehicle-treated control; type: functional; details: A-431, ip, route intraperitoneal, read-out: TGI
How it was run: (§2)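 Female athymic nude mice, 5-6 weeks old, inoculated s.c. in right flank with 5 × 10^6 exponentially growing tumor cells. Intraperitoneal dosing in 10 mL/kg, starting 3 days post-implant. Tumor volume = d²·D/2 from calipered shortest and longest diameters, measured biweekly. TVI% = 100 − (mean TV treated/mean TV control × 100), scored 5 days after last dose. Mann-Whitney test vs vehicle group; 8 mice per group.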

[10] = Antitumor activity against human GTL16 cells overexpressing c-Met xenografted in CD-1 nude mouse assessed as tumor growth inhibition at 5 mg/kg, ip administered as q2d/week for 2 weeks starting 3 days after tumor injection measured on day 5 post last dose relative to vehicle-treated control; type: functional; details: GTL 16, ip, route intraperitoneal, read-out: TGI; how it was run: as §2
[11] = tested on: Mus musculus; assay: Toxicity in CD-1 nude mouse xenografted with human A431 cells overexpressing EGFR assessed as body weight loss at 5 mg/kg, ip administered as q2d/week for 2 weeks starting 3 days after tumor injection measured on day 5 post last dose relative to vehicle-treated control; type: organism-based, A-431; set-up: dose 5 mg/kg, route intraperitoneal; details: in vivo
How it was run: (§3)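 Female athymic nude mice carrying s.c. xenografts, dosed i.p. (mg/10 mL/kg per administration) starting 3 days after tumor injection. BWL% = 100 − (mean BW day x/mean BW day 1 × 100), day 1 being the first treatment day. Maximum BWL% recorded. Lethal toxicity counted as deaths before the first control death.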

[12] = tested on: Mus musculus; assay: Toxicity in CD-1 nude mouse xenografted with human GTL16 cells overexpressing c-Met assessed as body weight loss at 5 mg/kg, ip administered as q2d/week for 2 weeks starting 3 days after tumor injection measured on day 5 post last dose relative to vehicle-treated control; type: organism-based; set-up: dose 5 mg/kg, route intraperitoneal; details: in vivo; how it was run: as §3
[13] = tested on: Mus musculus; assay: Toxicity in CD-1 nude mouse xenografted with human A431 cells overexpressing EGFR assessed as mortality at 5 mg/kg, ip administered as q2d/week for 2 weeks starting 3 days after tumor injection measured on day 5 post last dose relative to vehicle-treated control; type: organism-based, A-431; set-up: dose 5 mg/kg, route intraperitoneal; details: in vivo
How it was run: (§4)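 S.c. right-flank xenografts, 5 × 10^6 cells, in female athymic nude mice 5-6 weeks old. Intraperitoneal dosing in 10 mL/kg from day 3 post-implant. Lethal toxicity counted as deaths in treated mice occurring before the first control mouse died, reported as dead/treated (8 per group). Body weight loss was also tracked from the first treatment day.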

[14] = tested on: Mus musculus; assay: Toxicity in CD-1 nude mouse xenografted with human GTL16 cells overexpressing c-Met assessed as mortality at 5 mg/kg, ip administered as q2d/week for 2 weeks starting 3 days after tumor injection measured on day 5 post last dose relative to vehicle-treated control; type: organism-based; set-up: dose 5 mg/kg, route intraperitoneal; details: in vivo; how it was run: as §4
[15] = tested on: Mus musculus; assay: (§5) In vivo inhibition of HSP90 in human A431 cells overexpressing EGFR xenografted in CD-1 nude mouse assessed as downregulation of EGFR protein expression at 5 mg/kg, ip administered as q2d/week for 2 weeks starting 3 days after tumor injection measured at 2 hrs post last dose by Western blot analysis; type: functional, organism-based; set-up: dose 5 mg/kg; details: A-431
How it was run: (§6)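 Nude-mouse s.c. xenografts given i.p. compound from day 3. Tumors excised 2 h (A431) or 6 h (GTL-16) after last dose and homogenized in tissue protein extraction reagent with 10 µg/ml protease inhibitor cocktail. Whole lysates analysed by Western blot with actin as loading control; two tumor samples per group shown.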

[16] = tested on: Mus musculus; assay: (§7) In vivo inhibition of HSP90 in human A431 cells overexpressing EGFR xenografted in CD-1 nude mouse assessed as downregulation of AKT protein expression at 5 mg/kg, ip administered as q2d/week for 2 weeks starting 3 days after tumor injection measured at 2 hrs post last dose by Western blot analysis; type: functional, organism-based; set-up: dose 5 mg/kg; details: A-431; how it was run: as §6
[17] = tested on: Mus musculus; assay: (§8) In vivo inhibition of HSP90 in human A431 cells overexpressing EGFR xenografted in CD-1 nude mouse assessed as downregulation of CDK4 protein expression at 5 mg/kg, ip administered as q2d/week for 2 weeks starting 3 days after tumor injection measured at 2 hrs post last dose by Western blot analysis; type: functional, organism-based; set-up: dose 5 mg/kg; details: A-431; how it was run: as §6
[18] = tested on: Mus musculus; assay: In vivo inhibition of HSP90 in human A431 cells overexpressing EGFR xenografted in CD-1 nude mouse assessed as induction of HSP70 protein expression at 5 mg/kg, ip administered as q2d/week for 2 weeks starting 3 days after tumor injection measured at 2 hrs post last dose by Western blot analysis; type: functional, organism-based; set-up: dose 5 mg/kg; details: A-431; how it was run: as §6
[19] = tested on: Mus musculus; assay: as §5, with “human GTL16” for “human A431”, “overexpressing c-Met” for “overexpressing EGFR”, “of c-Met” for “of EGFR”, “at 6” for “at 2”; type: functional, organism-based; set-up: dose 5 mg/kg; how it was run: as §6
[20] = tested on: Mus musculus; assay: as §7, with “human GTL16” for “human A431”, “overexpressing c-Met” for “overexpressing EGFR”, “at 6” for “at 2”; type: functional, organism-based; set-up: dose 5 mg/kg; how it was run: as §6
[21] = tested on: Mus musculus; assay: as §8, with “human GTL16” for “human A431”, “overexpressing c-Met” for “overexpressing EGFR”, “at 6” for “at 2”; type: functional, organism-based; set-up: dose 5 mg/kg; how it was run: as §6
[22] = tested on: Mus musculus; assay: In vivo inhibition of HSP90 in human GTL16 cells overexpressing c-Met xenografted in CD-1 nude mouse assessed as induction of HSP70 protein expression at 5 mg/kg, ip administered as q2d/week for 2 weeks starting 3 days after tumor injection measured at 6 hrs post last dose by Western blot analysis; type: functional, organism-based; set-up: dose 5 mg/kg; how it was run: as §6
[23] = Metabolic stability in human plasma assessed as compound remaining at 5 uM measured at 120 mins by LC/MS analysis; type: ADME, cell-free
How it was run: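 Compound added to human plasma at 5 µM final and incubated at 37 °C for up to 120 min. Samples quenched in two volumes of chilled acetonitrile and centrifuged at 4 °C. Remaining compound quantified by LC/MS.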

Heat shock protein HSP 90-beta (Homo sapiens), sequence (P08238 whole entry): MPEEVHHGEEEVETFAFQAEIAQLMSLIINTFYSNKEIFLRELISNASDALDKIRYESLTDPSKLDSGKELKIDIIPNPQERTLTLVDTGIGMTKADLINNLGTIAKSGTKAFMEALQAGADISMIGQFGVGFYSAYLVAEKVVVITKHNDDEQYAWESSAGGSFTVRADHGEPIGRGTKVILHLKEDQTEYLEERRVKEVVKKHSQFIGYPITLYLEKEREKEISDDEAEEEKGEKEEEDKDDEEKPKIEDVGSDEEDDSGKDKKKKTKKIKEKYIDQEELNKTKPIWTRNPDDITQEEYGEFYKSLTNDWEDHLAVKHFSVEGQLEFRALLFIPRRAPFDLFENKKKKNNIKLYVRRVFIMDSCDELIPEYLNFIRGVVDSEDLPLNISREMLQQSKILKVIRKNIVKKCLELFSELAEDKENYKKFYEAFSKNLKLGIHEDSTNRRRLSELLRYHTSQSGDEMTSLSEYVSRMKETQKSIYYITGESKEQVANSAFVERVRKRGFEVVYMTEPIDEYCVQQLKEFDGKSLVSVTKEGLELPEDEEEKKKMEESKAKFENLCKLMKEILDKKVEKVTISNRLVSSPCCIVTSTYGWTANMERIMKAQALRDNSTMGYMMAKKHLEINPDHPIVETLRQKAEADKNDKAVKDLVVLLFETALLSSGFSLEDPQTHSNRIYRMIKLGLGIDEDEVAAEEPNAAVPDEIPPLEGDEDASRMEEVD

With `CCNC(=O)c1nnn(-c2cc(C(C)C)c(O)cc2O)c1-c1ccc(CN2CCOCC2)cc1` the IC50 [1] was under 5 nM, the IC50 [2] was 4 nM and the inhibition [3] was “Dose-dependent effect”. The inhibition [4] was “Dose-dependent effect”, the inhibition [5] was “Dose-dependent effect” and the inhibition [6] was “Dose-dependent effect”. The Activity [7] was “Active”, the Activity [8] was “Active” and the inhibition in vivo at 5 mg/kg [9] was 49%. For the same molecule, the inhibition in vivo at 5 mg/kg [10] was 42%, the Imax [11] was 1% and the Imax [12] was 17%. For the same molecule, the Activity [13] was “Non-toxic”, the Activity [14] was “Non-toxic” and the inhibition [15] was “Active”. For the same molecule, the inhibition [16] was “Active”, the inhibition [17] was “Active” and the inhibition [18] was “Active”. The inhibition [19] was “Active”, the inhibition [20] was “Active” and the inhibition [21] was “Active”. The inhibition [22] was “Active” and the remaining at 2 h, 5 µM [23] was 65%.
